Source: ChEMBL document CHEMBL5058577, “EUbOPEN Chemogenomics Library 2 (Multiplex)” (2022)

System: Fibroblast
Assay: Multiplex assay against human fibroblast
Type: toxicity, cell-based
Summary of the method: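 Cells were classed with CellPathfinder machine-learning gating, first as Hoechst high-intensity objects or normal cells, then (normal cells) as healthy, pyknosed or fragmented nuclei, and finally (pyknosed cells) as mitotic or apoptotic. Staining of live cells at seeding used Hoechst33342, BioTracker Green Microtubule Cytoskeleton Dye, MitoTracker Red and Annexin V Alexa Fluor 680, with imaging on a CQ1 microscope at 37°C and 5% CO2 after compound addition. Tubulin, mitochondrial-mass and membrane-permeability phenotypes are per cents of healthy-nucleus cells.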

[1] = 12 h, 1 µM, compound concentration 1 uM, replicate 1
[2] = 12 h, 1 µM, compound concentration 1 uM, replicate 2
[3] = 12 h, 10 µM, compound concentration 10 uM, replicate 1
[4] = 12 h, 10 µM, compound concentration 10 uM, replicate 2
[5] = 24 h, 1 µM, compound concentration 1 uM, replicate 1
[6] = 24 h, 1 µM, compound concentration 1 uM, replicate 2
[7] = 24 h, 10 µM, compound concentration 10 uM, replicate 1
[8] = 24 h, 10 µM, compound concentration 10 uM, replicate 2
[9] = 48 h, 1 µM, compound concentration 1 uM, replicate 1
[10] = 48 h, 1 µM, compound concentration 1 uM, replicate 2
[11] = 48 h, 10 µM, compound concentration 10 uM, replicate 1
[12] = 48 h, 10 µM, compound concentration 10 uM, replicate 2

Cc1sc2c(c1C)C(c1ccc(Cl)cc1)=N[C@H](CC(=O)OC(C)(C)C)c1nnc(C)n1-2
Population Apoptotic (%) [1]: 43%
Population Fragmented Nuclei (%) [1]: 15%
Population Healthy Nuclei (%) [1]: 62%
Population Hoechst High Intensity Objects (%) [1]: 2%
Population Membrane Permeable-Phenotype (%) [1]: 0%
Population Mitochondria Different-Phenotype (%) [1]: 5%
Population Mitotic Cells (%) [1]: 56%
Population Normal (%) [1]: 97%
Population Pyknosed Nuclei (%) [1]: 22%
Population Tubulin-Different-Phenotype (%) [1]: 30%
Total Cell Count [1]: 180
Population Apoptotic (%) [2]: 33%
Population Fragmented Nuclei (%) [2]: 26%
Population Healthy Nuclei (%) [2]: 51%
Population Hoechst High Intensity Objects (%) [2]: 5%
Population Membrane Permeable-Phenotype (%) [2]: 15%
Population Mitochondria Different-Phenotype (%) [2]: 10%
Population Mitotic Cells (%) [2]: 66%
Population Normal (%) [2]: 94%
Population Tubulin-Different-Phenotype (%) [2]: 46%
Total Cell Count [2]: 159
Population Apoptotic (%) [3]: 43%
Population Fragmented Nuclei (%) [3]: 19%
Population Healthy Nuclei (%) [3]: 55%
Population Hoechst High Intensity Objects (%) [3]: 7%
Population Membrane Permeable-Phenotype (%) [3]: 0%
Population Mitochondria Different-Phenotype (%) [3]: 15%
Population Mitotic Cells (%) [3]: 56%
Population Normal (%) [3]: 92%
Population Pyknosed Nuclei (%) [3]: 25%
Population Tubulin-Different-Phenotype (%) [3]: 90%
Total Cell Count [3]: 128
Population Apoptotic (%) [4]: 51%
Population Fragmented Nuclei (%) [4]: 30%
Population Healthy Nuclei (%) [4]: 39%
Population Hoechst High Intensity Objects (%) [4]: 5%
Population Membrane Permeable-Phenotype (%) [4]: 4%
Population Mitochondria Different-Phenotype (%) [4]: 20%
Population Mitotic Cells (%) [4]: 48%
Population Normal (%) [4]: 94%
Population Pyknosed Nuclei (%) [4]: 29%
Population Tubulin-Different-Phenotype (%) [4]: 95%
Total Cell Count [4]: 169
Population Apoptotic (%) [5]: 82%
Population Fragmented Nuclei (%) [5]: 17%
Population Healthy Nuclei (%) [5]: 60%
Population Hoechst High Intensity Objects (%) [5]: 2%
Population Membrane Permeable-Phenotype (%) [5]: 0%
Population Mitochondria Different-Phenotype (%) [5]: 2%
Population Mitotic Cells (%) [5]: 17%
Population Normal (%) [5]: 97%
Population Pyknosed Nuclei (%) [5]: 21%
Population Tubulin-Different-Phenotype (%) [5]: 29%
Total Cell Count [5]: 186
Population Apoptotic (%) [6]: 46%
Population Fragmented Nuclei (%) [6]: 29%
Population Healthy Nuclei (%) [6]: 50%
Population Hoechst High Intensity Objects (%) [6]: 6%
Population Membrane Permeable-Phenotype (%) [6]: 11%
Population Mitochondria Different-Phenotype (%) [6]: 5%
Population Mitotic Cells (%) [6]: 53%
Population Normal (%) [6]: 93%
Population Pyknosed Nuclei (%) [6]: 20%
Population Tubulin-Different-Phenotype (%) [6]: 51%
Total Cell Count [6]: 149
Population Apoptotic (%) [7]: 75%
Population Fragmented Nuclei (%) [7]: 16%
Population Healthy Nuclei (%) [7]: 69%
Population Hoechst High Intensity Objects (%) [7]: 8%
Population Membrane Permeable-Phenotype (%) [7]: 2%
Population Mitochondria Different-Phenotype (%) [7]: 19%
Population Mitotic Cells (%) [7]: 25%
Population Normal (%) [7]: 91%
Population Pyknosed Nuclei (%) [7]: 14%
Population Tubulin-Different-Phenotype (%) [7]: 76%
Total Cell Count [7]: 123
Population Apoptotic (%) [8]: 51%
Population Fragmented Nuclei (%) [8]: 26%
Population Healthy Nuclei (%) [8]: 45%
Population Hoechst High Intensity Objects (%) [8]: 4%
Population Membrane Permeable-Phenotype (%) [8]: 4%
Population Mitochondria Different-Phenotype (%) [8]: 26%
Population Mitotic Cells (%) [8]: 48%
Population Normal (%) [8]: 95%
Population Pyknosed Nuclei (%) [8]: 27%
Population Tubulin-Different-Phenotype (%) [8]: 87%
Total Cell Count [8]: 165
Population Apoptotic (%) [9]: 63%
Population Fragmented Nuclei (%) [9]: 19%
Population Healthy Nuclei (%) [9]: 66%
Population Hoechst High Intensity Objects (%) [9]: 5%
Population Membrane Permeable-Phenotype (%) [9]: 0%
Population Mitochondria Different-Phenotype (%) [9]: 2%
Population Mitotic Cells (%) [9]: 36%
Population Normal (%) [9]: 94%
Population Pyknosed Nuclei (%) [9]: 13%
Population Tubulin-Different-Phenotype (%) [9]: 28%
Total Cell Count [9]: 170
Population Apoptotic (%) [10]: 53%
Population Fragmented Nuclei (%) [10]: 29%
Population Healthy Nuclei (%) [10]: 49%
Population Membrane Permeable-Phenotype (%) [10]: 12%
Population Mitochondria Different-Phenotype (%) [10]: 10%
Population Mitotic Cells (%) [10]: 46%
Population Normal (%) [10]: 95%
Population Pyknosed Nuclei (%) [10]: 21%
Population Tubulin-Different-Phenotype (%) [10]: 69%
Total Cell Count [10]: 140
Population Apoptotic (%) [11]: 50%
Population Fragmented Nuclei (%) [11]: 21%
Population Healthy Nuclei (%) [11]: 66%
Population Hoechst High Intensity Objects (%) [11]: 1%
Population Membrane Permeable-Phenotype (%) [11]: 1%
Population Mitochondria Different-Phenotype (%) [11]: 13%
Population Mitotic Cells (%) [11]: 50%
Population Normal (%) [11]: 98%
Population Pyknosed Nuclei (%) [11]: 12%
Population Tubulin-Different-Phenotype (%) [11]: 70%
Total Cell Count [11]: 134
Population Apoptotic (%) [12]: 63%
Population Fragmented Nuclei (%) [12]: 35%
Population Healthy Nuclei (%) [12]: 51%
Population Membrane Permeable-Phenotype (%) [12]: 4%
Population Mitochondria Different-Phenotype (%) [12]: 9%
Population Mitotic Cells (%) [12]: 36%
Population Pyknosed Nuclei (%) [12]: 13%
Population Tubulin-Different-Phenotype (%) [12]: 88%
Total Cell Count [12]: 170

COCCn1c(C)c(C)s/c1=N\C(=O)C1C(C)(C)C1(C)C
Population Apoptotic (%) [1]: 43%
Population Fragmented Nuclei (%) [1]: 18%
Population Healthy Nuclei (%) [1]: 69%
Population Hoechst High Intensity Objects (%) [1]: 0%
Population Membrane Permeable-Phenotype (%) [1]: 0%
Population Mitochondria Different-Phenotype (%) [1]: 7%
Population Mitotic Cells (%) [1]: 56%
Population Normal (%) [1]: 99%
Population Pyknosed Nuclei (%) [1]: 11%
Population Tubulin-Different-Phenotype (%) [1]: 34%
Total Cell Count [1]: 136
Population Apoptotic (%) [2]: 40%
Population Fragmented Nuclei (%) [2]: 22%
Population Healthy Nuclei (%) [2]: 57%
Population Hoechst High Intensity Objects (%) [2]: 4%
Population Membrane Permeable-Phenotype (%) [2]: 1%
Population Mitochondria Different-Phenotype (%) [2]: 5%
Population Mitotic Cells (%) [2]: 60%
Population Normal (%) [2]: 95%
Population Pyknosed Nuclei (%) [2]: 19%
Population Tubulin-Different-Phenotype (%) [2]: 32%
Total Cell Count [2]: 133
Population Apoptotic (%) [3]: 64%
Population Fragmented Nuclei (%) [3]: 19%
Population Healthy Nuclei (%) [3]: 59%
Population Hoechst High Intensity Objects (%) [3]: 2%
Population Membrane Permeable-Phenotype (%) [3]: 1%
Population Mitochondria Different-Phenotype (%) [3]: 14%
Population Mitotic Cells (%) [3]: 35%
Population Normal (%) [3]: 97%
Population Pyknosed Nuclei (%) [3]: 20%
Population Tubulin-Different-Phenotype (%) [3]: 56%
Total Cell Count [3]: 167
Population Apoptotic (%) [4]: 37%
Population Fragmented Nuclei (%) [4]: 38%
Population Healthy Nuclei (%) [4]: 40%
Population Hoechst High Intensity Objects (%) [4]: 6%
Population Membrane Permeable-Phenotype (%) [4]: 13%
Population Mitochondria Different-Phenotype (%) [4]: 8%
Population Mitotic Cells (%) [4]: 62%
Population Normal (%) [4]: 93%
Population Pyknosed Nuclei (%) [4]: 21%
Population Tubulin-Different-Phenotype (%) [4]: 64%
Total Cell Count [4]: 120
Population Apoptotic (%) [5]: 64%
Population Fragmented Nuclei (%) [5]: 15%
Population Healthy Nuclei (%) [5]: 72%
Population Hoechst High Intensity Objects (%) [5]: 2%
Population Membrane Permeable-Phenotype (%) [5]: 1%
Population Mitochondria Different-Phenotype (%) [5]: 5%
Population Mitotic Cells (%) [5]: 35%
Population Normal (%) [5]: 97%
Population Pyknosed Nuclei (%) [5]: 11%
Population Tubulin-Different-Phenotype (%) [5]: 38%
Total Cell Count [5]: 122
Population Apoptotic (%) [6]: 54%
Population Fragmented Nuclei (%) [6]: 28%
Population Healthy Nuclei (%) [6]: 54%
Population Hoechst High Intensity Objects (%) [6]: 3%
Population Membrane Permeable-Phenotype (%) [6]: 5%
Population Mitotic Cells (%) [6]: 45%
Population Normal (%) [6]: 96%
Population Pyknosed Nuclei (%) [6]: 17%
Population Tubulin-Different-Phenotype (%) [6]: 37%
Total Cell Count [6]: 132
Population Apoptotic (%) [7]: 68%
Population Fragmented Nuclei (%) [7]: 20%
Population Healthy Nuclei (%) [7]: 59%
Population Hoechst High Intensity Objects (%) [7]: 4%
Population Membrane Permeable-Phenotype (%) [7]: 0%
Population Mitochondria Different-Phenotype (%) [7]: 15%
Population Mitotic Cells (%) [7]: 31%
Population Normal (%) [7]: 95%
Population Pyknosed Nuclei (%) [7]: 19%
Population Tubulin-Different-Phenotype (%) [7]: 61%
Total Cell Count [7]: 154
Population Apoptotic (%) [8]: 33%
Population Fragmented Nuclei (%) [8]: 40%
Population Healthy Nuclei (%) [8]: 36%
Population Hoechst High Intensity Objects (%) [8]: 3%
Population Membrane Permeable-Phenotype (%) [8]: 11%
Population Mitochondria Different-Phenotype (%) [8]: 19%
Population Mitotic Cells (%) [8]: 66%
Population Normal (%) [8]: 96%
Population Pyknosed Nuclei (%) [8]: 23%
Population Tubulin-Different-Phenotype (%) [8]: 66%
Total Cell Count [8]: 120
Population Apoptotic (%) [9]: 60%
Population Fragmented Nuclei (%) [9]: 23%
Population Healthy Nuclei (%) [9]: 63%
Population Hoechst High Intensity Objects (%) [9]: 4%
Population Membrane Permeable-Phenotype (%) [9]: 0%
Population Mitochondria Different-Phenotype (%) [9]: 4%
Population Mitotic Cells (%) [9]: 40%
Population Normal (%) [9]: 95%
Population Pyknosed Nuclei (%) [9]: 12%
Population Tubulin-Different-Phenotype (%) [9]: 43%
Total Cell Count [9]: 123
Population Fragmented Nuclei (%) [10]: 31%
Population Healthy Nuclei (%) [10]: 56%
Population Hoechst High Intensity Objects (%) [10]: 7%
Population Membrane Permeable-Phenotype (%) [10]: 2%
Population Normal (%) [10]: 92%
Population Pyknosed Nuclei (%) [10]: 11%
Population Tubulin-Different-Phenotype (%) [10]: 45%
Total Cell Count [10]: 140
Population Apoptotic (%) [11]: 75%
Population Fragmented Nuclei (%) [11]: 23%
Population Healthy Nuclei (%) [11]: 56%
Population Hoechst High Intensity Objects (%) [11]: 7%
Population Membrane Permeable-Phenotype (%) [11]: 0%
Population Mitochondria Different-Phenotype (%) [11]: 22%
Population Mitotic Cells (%) [11]: 25%
Population Normal (%) [11]: 92%
Population Pyknosed Nuclei (%) [11]: 20%
Population Tubulin-Different-Phenotype (%) [11]: 67%
Total Cell Count [11]: 151
Population Apoptotic (%) [12]: 58%
Population Fragmented Nuclei (%) [12]: 49%
Population Healthy Nuclei (%) [12]: 34%
Population Hoechst High Intensity Objects (%) [12]: 8%
Population Membrane Permeable-Phenotype (%) [12]: 14%
Population Mitochondria Different-Phenotype (%) [12]: 11%
Population Mitotic Cells (%) [12]: 41%
Population Normal (%) [12]: 91%
Population Pyknosed Nuclei (%) [12]: 16%
Population Tubulin-Different-Phenotype (%) [12]: 65%
Total Cell Count [12]: 111
